# Data published in PubChem BioAssay AID504382 (The Scripps Research Institute Molecular Screening Center, 2011).
# Among all 2,500 compounds or so, about 460 (18%) were called active. The list is a sample of the results. Values without a mark were called inactive.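 The calls were made as follows: active = mean activation above a cutoff of low control average plus 3 SD from the earlier screen (cut at about 12% in these data); inactive = the rest.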
# Assay: compound fluorescence interference without thin filaments, confirmation, artefact control for cardiac RTF calcium sensitizer project, biochemical (AID 504382)
# Conditions: IANBD fluorescence interference counterscreen, buffer, EC20 Ca2+; at 7.2 µM; hits give high values; scaled: EC20 calcium 0, EC100 calcium 100
# Summary of the method: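 Technique: fluorescence, 480/540 nm / Medium: MOPS-based buffer with KCl, MgCl2, EGTA, NTA, DTT, pH 7.2 / Probe or stimulus: calcium at EC20 level, 0.472 mM final / Repeats: triplicate wells per compound / Times: 15 min compound exposure at 25 °C / Measure: compound fluorescence interference relative to control well signal range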
row,Structure (SMILES),fluorescence artifact activation
1,COCCn1c(C)cc(C(=O)COC(=O)c2ccc(Cl)c(S(N)(=O)=O)c2)c1C,3.98%
2,OCCN1CCN(CC(O)COc2ccc(C34CC5CC(CC(C5)C3)C4)cc2)CC1 (stereo not drawn),32.1% (active)
3,CC/C(=N/Nc1cccc(C)c1)c1cnnc(SC)n1,3.63%
4,CC1CCCCC1NS(=O)(=O)CCNC(=O)c1ccccc1 (stereo not drawn),-0.01%
5,Cc1ccc(C2NC(=O)c3c(sc4c3CCN(C)C4)N2)s1 (stereo not drawn),0%
6,OCCc1c[nH]c2ccccc12,0.07%
7,CC1=Nc2ccccc2/C1=C\c1nc(-c2ccc(F)cc2)oc1O,0.71%
8,COc1cc2c(cc1[N+](=O)[O-])-c1ccccc1C2,70.4% (active)
9,COc1cc(/C=C2\SC(=Nc3ccc(Cl)c(C(=O)O)c3)NC2=O)c(Br)c(Br)c1O,17.6% (active)
10,CCCCCCn1c(=O)[nH]c2nc3cc(N)c(C)cc3nc2c1=O,45.6% (active)
11,COc1cccc2c1C(=O)c1c(O)c3c(c(O)c1C2=O)CC(O)(C(C)=O)CC3OC1CC(O)C(O)C(C)O1 (stereo not drawn),24.9% (active)
12,OCCN(CCO)c1nc(N2CCCCC2)c2nc(N(CCO)CCO)nc(N3CCCCC3)c2n1,11.3%
13,COc1ccccc1C(=O)NN(C)C1=NS(=O)(=O)c2ccccc21,0.12%
14,Cc1cc(S(=O)(=O)NC(C)C)ccc1OCC(=O)NCc1ccccc1,0.08%
15,O=C(O)CN1C(=O)/C(=C/c2ccc(SCc3ccccc3)o2)SC1=S,11.5%
16,CCOC(=O)N1CCC(Nc2cccc(SC)c2)CC1,97.8% (active)
17,Cc1ccc(Cn2c(O)c(N=NC(=S)Nc3ccccc3F)c3cc(S(=O)(=O)N4CCOCC4)ccc32)cc1,5.72%
18,COC(=O)N1CCN(S(=O)(=O)c2ccc(F)cc2)CC1,-0.07%
19,CCCCCCc1cc2cc(-c3nnc(-c4ccccc4)o3)c(=O)oc2cc1O,0.03%
20,CC(C)(C)C1(O)CC(C(F)(F)F)=NN1C(=O)CCCc1ccccc1 (stereo not drawn),0.13%
21,O=C1NC2=C(C(=O)CCC2)C(c2ccccc2Cl)N1 (stereo not drawn),0.2%
22,S=C(Nc1ccc(Cl)cc1)N(CCCN1CCOCC1)Cc1ccco1,0.04%
23,O=C(NCc1ccccc1Cl)c1ccc2nc[nH]c2c1,-0.08%
24,O=C(CSC1=NS(=O)(=O)c2ccccc2N1)N1CCCCC1,1.61%

row,Structure (SMILES),fluorescence artifact activation
1,O=C(Nc1ccc(Br)cc1)c1ccc(Br)c(S(=O)(=O)Nc2cccnc2)c1,4.66%
2,COC(=O)C1CSc2[nH]c(=O)sc2C1c1ccccc1 (stereo not drawn),0.07%
3,Cc1cc[n+](-c2[nH]c(=O)sc2/C=N/NC([S-])=Nc2ccccc2)cc1,1.49%
4,O=C(N/N=C\c1c(O)ccc2ccccc12)c1cncc(Br)c1,0.16%
5,O=C(Nc1ccccc1F)C(=Cc1sc(N2CCOCC2)nc1-c1ccccc1)C(=O)Nc1ccccc1F,0.15%
6,CC(=O)Nc1ccccc1C(=O)C(=O)Nc1ccc(F)c(Cl)c1,0.02%
7,CCCNC(=S)N1CCC(NC(=O)C23CC4CC(CC(C4)C2)C3)CC1,0.09%
8,COc1cccc(/C=N/Nc2nnc3c(n2)[nH]c2ccccc23)c1OC,0.23%
9,COc1ccc(/C=C/C(=O)NC(=S)Nc2ccc(C(=O)O)cc2)cc1,6.95%
10,CCOC(=O)Cn1c(=NC(=O)c2cc(-c3cccs3)nc3ccccc23)sc2cc(S(N)(=O)=O)ccc21,-0.11%
11,Cn1c(=O)c2c(nc(NCCNC(=O)c3ccco3)n2Cc2ccccc2Cl)n(C)c1=O,0.11%
12,CCOc1ccc(NC(=O)C2CC(=O)N=C(N)S2)cc1 (stereo not drawn),0.11%
13,Cc1ccc(NC(=S)Nc2ccc3nc(-c4ccccn4)c(-c4ccccn4)nc3c2)cc1C,0%
14,COc1ccc(C(=O)OC/C(O)=C(\C#N)c2nc3ccccc3[nH]2)cc1S(=O)(=O)N1CCOCC1,0.13%
15,CC(C)(C)c1ccc(-c2n[nH]c(=S)n2CC2CCCO2)cc1 (stereo not drawn),34.7% (active)
16,CCc1ccc(C(C)NC(=O)c2ncn[nH]2)cc1 (stereo not drawn),2.22%
17,Cc1ccc(CNC(=O)c2cc(-c3ccccc3)nn2Cc2cc(C)no2)cc1,0.08%
18,Cc1c(Br)c(C(=O)N2CCc3ccccc32)nn1C,0.13%
19,O=C(O)C1CCCCC1C(=O)Nc1ccc(-c2ccccc2)cc1 (stereo not drawn),0.17%
20,CC(=O)n1c(C=Nc2ccc(Cl)cc2)c(O)c2ccccc21,0.42%
21,CCN1C(=O)[C@@H]2[C@@H](c3ccc(-c4cccc(Cl)c4)cc3)N3CCC[C@@]3(C(=O)OC)[C@@H]2C1=O,0.02%
22,Clc1ccc(-c2cn3nc4c(nc3n2)CCCC4)cc1,0.71%
23,CN(C)c1ccc(/C=C/c2nc3ccccc3c(=O)[nH]2)cc1,0.27%
24,Cc1ccc(CC2C(=O)N(c3ccc(C)cc3)C(=O)C2C)cc1 (stereo not drawn),0.52%

row,Structure (SMILES),fluorescence artifact activation
1,COC(=O)c1ccc(NC(=O)c2cccc(OC)c2)cc1,0.1%
2,Cc1ccc(CNC(=O)c2cccc3c2C(=O)c2ccc(N4CCCCC4)cc2S3(=O)=O)cc1,-0.01%
3,Fc1ccc(CN2CCCN(C(=S)Nc3ccc(F)cc3)CC2)cc1,17.4% (active)
4,O=[N+]([O-])c1ccc(N/N=C\c2ccccc2OCc2ccccc2)cc1,5.45%
5,CN(C)/C=C1\C=C2C(=O)c3ccccc3N2C1=O,21% (active)
6,Cc1cccn2c(=O)c(/C=C3\SC(=S)N(CC(C)C)C3=O)c(NCCCOC(C)C)nc12,17.1% (active)
7,Oc1[nH]c2ccccc2c1N=Nc1ccccc1F,-0.02%
8,C[C@H](O)C(=O)C1=Nc2c(nc(N)[nH]c2=O)NC1,0.04%
9,CS(=O)(=O)Nc1nc2n(n1)C(c1ccccc1)C=C(c1ccc(Br)cc1)N2 (stereo not drawn),13% (active)
10,Cc1ccc(S(=O)(=O)N2CCN(c3ncccn3)CC2)cc1C,-0.05%
11,O=C(NCc1cccc(F)c1)c1cccc2c1C(=O)c1ccc(N3CCCC3)cc1S2(=O)=O,-0.02%
12,CC(C)(C)c1cc(NC(=O)c2cccc(S(=O)(=O)N3CCOCC3)c2)no1,7.6%
13,CCOC(=O)c1cnc2c(C)c(Cl)ccc2c1N1CCOCC1,28.3% (active)
14,CCOC(=O)/C(C#N)=C\c1ccc(N2CCN(C/C=C/c3ccccc3)CC2)cc1,0.17%
15,COc1ccc(C(=O)/C=C/c2cn(CC(O)CN3CCOCC3)c3ccccc23)cc1 (stereo not drawn),6.56%
16,CSc1ccc(C2C(C(=O)c3ccco3)=C(O)C(=O)N2c2nnc(SC)s2)cc1 (stereo not drawn),7.57%
17,CN(C)c1ccc(/C=C2\SC(=O)N(CC(O)Cn3c4ccccc4c4ccccc43)C2=O)cc1 (stereo not drawn),5.59%
18,O=C(CSc1nncc2ccccc12)Nc1ccc(F)cc1,51.6% (active)
19,Cc1ccc(C2C(C(=O)c3cccs3)=C(O)C(=O)N2c2nnc(C)s2)cc1 (stereo not drawn),17.5% (active)
20,Cc1cc(C)n(NC(=S)NC2CCCCC2)c(=O)c1C#N,-0.01%
21,O=C(Nc1ccc(F)cc1F)c1ccc(COc2c(F)c(F)cc(F)c2F)o1,-0.01%
22,CSCC(C)N1CCC(n2nccc2NC(=O)CCCc2ccccc2)CC1 (stereo not drawn),26.2% (active)
23,CCCCN1C(=O)/C(=C/C=C2\SCCN2C)SC1=S,0%
24,CCc1ccc2c(COC(=O)CNS(=O)(=O)c3ccc(NC(C)=O)cc3)cc(=O)oc2c1,2.6%

row,Structure (SMILES),fluorescence artifact activation
1,O=C1c2ccccc2-c2onc3ccc(Oc4ccccc4)c1c23,0.44%
2,Cc1cc2nc(/C(C#N)=C\c3ccc(-c4ccccc4C(=O)O)o3)[nH]c2cc1C,0.09%
3,O=C(NCc1ccco1)C1CC(c2c(Cl)cccc2Cl)=NO1 (stereo not drawn),-0.09%
4,O=C(NCc1cccc(F)c1)c1cccc2c1C(=O)c1ccc(N3CCC(Cc4ccccc4)CC3)cc1S2(=O)=O,3.97%
5,O=C(NC1CCCCC1)c1cccc2c1C(=O)c1ccc(N3CCC(Cc4ccccc4)CC3)cc1S2(=O)=O,0.54%
6,COc1ccc2cc(CN(CC3CCCO3)C(=S)NCc3ccco3)c(=O)[nH]c2c1 (stereo not drawn),0.1%
7,O=C(c1cnc2ccccc2n1)N1CCN(c2ccc(C(F)(F)F)cn2)CC1,5.21%
8,O=C(/C=C/c1ccccc1[N+](=O)[O-])Nc1cccnc1,0.87%
9,COC(=O)C1=C(C(=O)OC)[C@@H]2Nc3ccccc3[C@@]23C[C@@H](C(=O)OC)N(C(=O)c2cccs2)C3=N1,11.6%
10,COc1ccc(N=C(N)N=C(N)N)c(OC)c1,0%
11,C=CCNC(=S)N(CC=C)C1CCS(=O)(=O)C1 (stereo not drawn),0.07%
12,O=C(/C=C/c1ccccc1)N/C(=C/c1ccccc1)C(=O)NCCCO,0.08%
13,CCN1CC=C2C(C#N)=C(N)C(C#N)(C#N)[C@H](c3cccc(OC)c3OC)[C@H]2C1,0.43%
14,O=C(Oc1ccc2c(c1)O/C(=C\c1ccncc1)C2=O)c1ccccc1,33% (active)
15,COc1ccc(/C=C2\SC(=O)NC2=S)cc1OC,0.32%
16,O=C(C1=NN[C@@H]2C(=O)N(c3ccccc3C(F)(F)F)C(=O)[C@H]12)c1ccc2ccccc2n1,22.3% (active)
17,O=C1Nc2ccccc2/C1=C/c1cnc(-c2ccccc2)[nH]1,36.5% (active)
18,CN1CC[C@@H]2C(=O)N3CCc4ccc(Br)cc4[C@@H]3C[C@@H]21,0.24%
19,COc1ccc(NC(=O)CCN2CC(C)OC(C)C2)c(OC)c1 (stereo not drawn),0.05%
20,C(=Cc1c[nH]c2ccccc12)c1nccc2ccccc12,1.55%
21,CCOC(=O)c1cc2n(c1N)-c1ccccc1C2=O,19.5% (active)
